# This is a sample that favours compounds with a hit; in the whole collection about 0.77% have one here.
# mIAP act: mouse IAP activation. activation factor at 10 µM. muIAP, CDP-Star luminescence, 30 min; active compounds read high; 1 = vehicle-only enzyme signal, 0 = enzyme-free wells. 330,000 tested, 0.24% active;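 active means activation factor of at least 2 at 20 µM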
#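 System: Mouse IAP enzyme | Also added: CDP-Star substrate | Dosing: Compounds dispensed in DMSO | Schedule: 30 min enzyme-substrate-compound incubation at room temperature | Technique: Chemiluminescence readout | Control set: DMSO-only wells and no-enzyme negative control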
# hIAP act: increases human intestinal alkaline phosphatase activity | P09923 | purified human IAP, CDP-Star luminescence, 30 min; active compounds read high; 1 = vehicle-only enzyme, 0 = enzyme-free background | activation factor at 10 µM | 330,000 tested, 0.16% active | AID 2524;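 active means activation factor of the enzyme at least 2-fold when tested at 20 µM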
# Target sequence (P09923 whole entry, looked up): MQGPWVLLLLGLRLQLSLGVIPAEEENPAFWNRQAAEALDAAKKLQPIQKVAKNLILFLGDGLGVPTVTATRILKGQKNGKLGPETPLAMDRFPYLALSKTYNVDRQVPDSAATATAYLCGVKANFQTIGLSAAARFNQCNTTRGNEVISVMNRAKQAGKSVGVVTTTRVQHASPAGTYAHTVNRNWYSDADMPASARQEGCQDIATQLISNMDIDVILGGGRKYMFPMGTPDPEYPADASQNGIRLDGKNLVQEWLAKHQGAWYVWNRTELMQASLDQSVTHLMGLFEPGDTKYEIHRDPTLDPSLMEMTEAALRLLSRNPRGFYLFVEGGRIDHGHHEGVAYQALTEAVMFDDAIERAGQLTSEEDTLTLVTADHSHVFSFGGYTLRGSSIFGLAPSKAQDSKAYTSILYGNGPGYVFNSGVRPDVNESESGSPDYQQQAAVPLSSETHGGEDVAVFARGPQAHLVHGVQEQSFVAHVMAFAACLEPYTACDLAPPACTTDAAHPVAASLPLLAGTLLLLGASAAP
# mIAP block: mouse IAP inhibition | AID 2806 | purified mouse IAP, CDP-Star luminescence, 30 min | 330,000 tested, 0.2% active | inhibition, % at 10 µM;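 active means inhibition of at least 40% at 10 µM in the primary screen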
# bIAP act: increases bovine intestinal alkaline phosphatase activity; purified bovine IAP, CDP-star luminescence, 30 min; active compounds read high; fold of DMSO-control signal, blank-subtracted; activation factor at 20 µM; 200,000 tested, 0.17% active; AID 1016;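 active means activation factor of 2 or more at 20 µM, a signal rise over negative controls twice the positive control's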
# bIAP inhibitor: intestinal alkaline phosphatase (bovine) inhibition; purified bovine IAP, CDP-star luminescence, 30 min; inhibition, % at 20 µM; 190,000 tested, under 10 active;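 active means over 50% inhibition of intestinal alkaline phosphatase at 20 µM in the single-dose screen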
#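 test system = bovine IAP enzyme | medium = DEA buffer 100 mM, pH 9.8, with MgCl2 1.0 mM, ZnCl2 0.02 mM | detection = luminescence | dosing = single compound dose of 20 µM, 2% DMSO final | incubation = 30 min reaction at room temperature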
# hIAP block: blocks human intestinal alkaline phosphatase; purified IAP, CDP-Star luminescence, 30 min; AID 2544; P09923; inhibition, % at 10 µM; 330,000 tested, 0.12% active;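 active means inhibition reaching a set limit with compound at 10 µM in the primary screen, cut at about 35% in these data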
# hIAP act conf: human IAP activation confirmation | 880 tested, 10% active | activation (%Activity, negative = activation), % at 8.3 µM | purified IAP, CDP-Star luminescence, 30 min; active compounds read low | shares compounds with hIAP act;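 active means at least twofold enzyme activation in any of six single-dose repeats, which the averaged readout prints as negative percent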
# Hits are given with their value; – = inactive; · = no result shown.
SMILES,mIAP act,hIAP act,mIAP block,bIAP act,bIAP inhibitor,hIAP block,hIAP act conf
O=C(CNC(=O)c1ccccc1)N=Nc1c(O)[nH]c2ccc(Br)cc12,–,–,–,·,·,–,·
Cc1nn(-c2ccccc2)c2c1C(c1ccncc1)C(C#N)=C(N)O2 (stereo unspecified),–,–,–,–,–,37.6,–
O=c1c(OC2OC(CO)C(O)C(O)C2O)c(-c2ccc(O)c(O)c2)oc2cc(O)cc(O)c12 (stereo unspecified),–,–,–,–,–,56,–
COc1ccc(Br)cc1/C=N/N1C(=O)CSC1=S,–,–,–,·,·,–,·
CC(C)Nc1nc(NC(C)C)nc(Oc2ccc(OCc3ccccc3)nn2)n1,–,–,–,–,–,37,–
Cc1ccc(N(C(=O)c2ccn[nH]2)C(C(=O)NC2CCCC2)c2cccs2)cc1 (stereo unspecified),–,3.03,–,–,–,–,–
COc1ccccc1NC(=S)NCc1ccc(Cl)cc1,–,–,–,·,·,–,·
COc1cc(C2c3c(-c4cc(Cl)c(C)cc4O)n[nH]c3C(=O)N2Cc2cccnc2)ccc1O (stereo unspecified),–,–,–,–,–,–,·
COc1ccc(NC(=O)NC(C)c2ccc3c(c2)OCO3)cc1OC (stereo unspecified),–,–,–,·,·,–,·
Cc1cccc(C(=O)NNC(=O)CCCCC(=O)NNC(=O)c2cccc(C)c2)c1,–,2.44,–,·,·,–,–
Cc1cccc(NC(=S)NNC(=S)NCc2ccccc2)c1,–,–,–,–,–,–,·
CC(C)=CC(=O)N1CCC(N2CCC(C(=O)NCC3CCCO3)CC2)CC1 (stereo unspecified),–,–,–,·,·,–,·
CCOc1ccc(S(=O)(=O)N2CCC(C(=O)NCC3CCCO3)CC2)cc1Cl (stereo unspecified),–,–,–,·,·,–,·
CCn1c(C)nc2cc(C(=O)NNC(=S)Nc3ccccc3)ccc21,–,2.1,–,–,–,–,–
O=C(Nc1ccncc1)Nc1cccc(C(F)(F)F)c1,–,–,–,·,·,–,·
CNC(=O)c1[nH]cnc1C(=O)Nc1ccccc1,–,–,–,·,·,–,·
O=C1c2c(O)cc(O)cc2O[C@H](c2ccc(O)cc2)[C@H]1O,–,–,–,·,·,–,·
CN1C(=O)/C(=C\c2cc(N=Nc3ccccc3)ccc2O)SC1=S,–,–,–,–,–,38,–
CC(c1ccccc1)N1CCn2c(nc3cc(NC(=O)c4cccs4)ccc32)C1 (stereo unspecified),–,–,–,–,–,–,·
CC1=Nc2ccccc2N=C(NC(=O)CSC(=S)N2CCN(C)CC2)C1c1ccccc1 (stereo unspecified),–,2.4,–,·,·,–,–
Cc1nn(C)c(C(=O)NC(=S)Nc2ccccc2Br)c1Cl,–,–,–,·,·,–,·
C=CCc1cccc2cc(C(=O)Nc3ccccc3C(=O)O)c(=O)oc12,·,·,·,–,–,·,·
CC(=O)Nc1ccc(S(=O)(=O)Nc2ccccn2)cc1,–,–,–,–,–,–,·
O=C(NN=C1CCCC1)c1sc2ccccc2c1Cl,–,–,–,–,–,–,·
Cc1ccc(NC(=S)NC(NC(=O)c2ccccc2)C(Cl)(Cl)Cl)c(C)c1 (stereo unspecified),–,–,–,–,–,–,·
SMILES,mIAP act,hIAP act,mIAP block,bIAP act,bIAP inhibitor,hIAP block,hIAP act conf
Cc1[nH]c(C)c(S(=O)(=O)NCCc2ccccc2)c1C(=O)N1CCCCC1,–,–,–,·,·,–,·
Nc1ccc(-c2c3ccc(=O)cc-3oc3cc(O)ccc23)cc1C(=O)O,–,–,–,·,·,35.7,–
CCOc1cccc2sc(Nc3nc4ccc(NC(C)=O)cc4s3)nc12,–,2.08,–,–,–,–,–
Cc1ccc(NC(=O)CCC(=O)NNC(=S)Nc2ccccc2)c(C)c1,–,2.1,–,–,–,–,–
Cc1ccnc(Nc2nc(-c3ccc(O)c(O)c3)cs2)c1,–,–,–,·,·,–,·
CNC(=O)c1[nH]cnc1C(=O)Nc1ccccn1,–,2.1,–,–,–,–,–
Cn1nccc1C(=O)N1CCN(c2ccccc2F)CC1,–,–,–,·,·,46,–
COc1ccc(/C=N/NC(=O)C(=O)Nc2ccccn2)cc1OC,–,–,–,–,–,–,·
Cc1ccc(NC(=O)c2cc(C)nc3ccccc23)c(C)c1,–,–,–,·,·,–,·
Cn1cc(CN2CCC(n3nccc3NC(=O)CCc3ccccc3)CC2)cn1,–,–,–,·,·,–,·
CCS(=O)(=O)Nc1cc2c3c(c1)CCC(=O)N3CCC2,–,–,–,·,·,37.2,–
COc1ccc(C(=O)O)c(O)c1,–,–,–,·,·,–,·
S=C(NCc1ccncc1)Nc1ccc(Cl)cc1,–,2,–,–,–,–,–
COc1cc(/C=C/C(=O)OCC(=O)NC(=O)NC2CCCCC2)ccc1OC(F)F,–,–,–,·,·,35.1,–
O=C(CNC(=S)N(CCCN1CCOCC1)Cc1cccs1)NCc1ccccc1,–,3.07,–,·,·,–,–
CC1CCCN(S(=O)(=O)c2ccc3c(c2)CCN3C(=O)C2CCC2)C1 (stereo unspecified),–,50.3,–,–,–,–,–
COc1ccc(C2c3c(-c4ccccc4O)n[nH]c3C(=O)N2Cc2ccco2)cc1 (stereo unspecified),–,2.23,–,·,·,–,–
O=C(CCN1C(=O)c2ccccc2C1=O)NCc1ccc(Cl)cc1,–,–,–,·,·,–,·
O=C(CSc1nnc(Cc2ccccc2)n1-c1ccccc1)NNC(=O)Cc1ccccc1,–,2.14,–,–,–,–,–
CCCn1c(N/N=C(C)\C=C\c2ccccc2)nc2c1c(=O)[nH]c(=O)n2C,–,2.25,–,2,–,–,–
O=C(CCCc1ccccc1)Nc1ccnn1C1CCN(Cc2ccccc2)CC1,–,–,–,·,·,–,·
CNC(=O)N(O)C1N(/N=C/c2ccccc2O)C(=S)SC1(C)C (stereo unspecified),–,–,–,·,·,–,·
O=C(NCc1ccccn1)C(=O)Nc1nc(-c2ccccc2)cs1,–,2.17,–,·,·,–,–
COc1cccc(C(CNC(=O)C2CCN(C(=O)Nc3ccccc3)CC2)N(C)C)c1 (stereo unspecified),–,–,–,·,·,–,·
O=c1oc(-c2cccs2)nc2sc3c(c12)CCC3,–,–,–,–,–,–,·
SMILES,mIAP act,hIAP act,mIAP block,bIAP act,bIAP inhibitor,hIAP block,hIAP act conf
CCN1C(=O)[C@H]2[C@@H](c3ccc(-c4ccc(OC)cc4)c(OC)c3)N3CCCC[C@@]3(C(=O)OC)[C@H]2C1=O,–,–,–,·,·,–,·
Cc1ccc(NC(=O)NNC(=O)c2cc3ccccc3cc2O)cc1,–,2.12,–,·,·,–,-69.5
NNC(=O)Nc1cccc(C(F)(F)F)c1,–,–,–,–,–,–,·
COc1cccc(NC(=O)N2CCC(NC(=O)C3CCCCC3)CC2)c1,–,–,–,·,·,–,·
CCOC(=O)c1ccc(NC(=O)c2nc[nH]c2C(=O)N[C@@H](CC(C)C)C(=O)OC(C)(C)C)cc1,–,2.03,–,·,·,–,–
O=C(CC(=O)c1ccccc1)Nc1ccccc1,–,–,–,·,·,–,·
O=C1CC(c2ccccc2)n2nc(NC(=O)c3ccccn3)nc2N1 (stereo unspecified),–,2.37,–,–,–,–,–
COc1ccc(NC(=O)CC(NCCc2ccccc2)C(=O)O)c(OC)c1 (stereo unspecified),–,–,–,–,–,–,·

# Screening results deposited in PubChem BioAssay by Sanford-Burnham Center for Chemical Genomics.
